Assays:
Trypanosoma cruzi = assay: Antitrypanosomal activity against intracellular amastigotes stage of recombinant Trypanosoma cruzi Tulahuen expressing beta galactosidase infected in NIH/3T3 cells assessed as growth inhibition after 4 days by HTS-ready assay; format: functional, organism-based; conditions: NIH3T3, 96 h
In short: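 NIH-3T3 fibroblasts were mixed 1:1 with β-galactosidase-expressing Tulahuen trypomastigotes from LLC-MK2 culture supernatants, at 1x10^3 cells/well, onto pre-dispensed compounds (50 to 0.00085 μM, DMSO ≤0.5%). Cultures were held 4 days at 37 °C, 5% CO2. Resorufin-β-D-galactopyranoside (5 µM in PBS with Igepal) was added for 4 h at room temperature, and fluorescence was read at 531/595 nm. Untreated parasites served as negative control.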

[1] = Cytotoxicity against mouse NIH/3T3 cells after 4 days by CellTiter-Glo luminiscence assay; format: cell-based, NIH3T3; conditions: read-out: TC50
In short: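 Mouse embryonic fibroblasts were seeded at 1x10^3 cells/well onto pre-dispensed compounds (top concentration 100 μM) for 4 days at 37 °C, 5% CO2. Controls were 0.5% DMSO (100% viable) and amphotericin B 50 μM (100% toxicity). Viability was measured as ATP by CellTiter-Glo luminescence at room temperature. TC50 was obtained by nonlinear regression.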

HepG2 = assay: Cytotoxicity against human HepG2 cells 48 hrs by CellTiter-Glo luminiscence assay; format: functional; conditions: HepG2, 48 h, read-out: TC50 (the source's name)
In short: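 Human hepatoma cells were plated at 3,000 cells/well onto pre-dispensed compounds, handled as for the fibroblast assay, and incubated 48 h at 37 °C, 5% CO2. ATP-based viability was read by CellTiter-Glo luminescence after room-temperature incubation. TC50 was obtained by nonlinear regression.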

[2] = Selectivity index, ratio of TC50 for mouse NIH/3T3 cells to IC50 for amastigotes stage of recombinant Trypanosoma cruzi Tulahuen expressing beta galactosidase infected in NIH/3T3 cells; format: toxicity, cell-based; conditions: read-out: Selectivity Index

| Compound | IC50 (Trypanosoma cruzi; read-out: IC50) [µM] | IC50 (Trypanosoma cruzi; read-out: pIC50 (converted)) [µM] | CC50 at 96 h [1] [µM] | CC50 (HepG2) [µM] | selectivity ratio [2] |
| --- | --- | --- | --- | --- | --- |
| C/C(=N\Nc1nc(-c2ccc(F)cc2)cs1)c1ccccn1 | 1.32 | 1.32 | 4.9 | 91.2 | – |
| Clc1ccc(-c2csc(N/N=C/c3ccccn3)n2)cc1 | 1.86 | 1.86 | > 50.1 | > 100 | 26.9 |
| C/C(=N\Nc1nc(-c2ccccc2)c(C)s1)c1ccc(Cl)c(Cl)c1 | 4.9 | 4.9 | 28.2 | > 100 | – |
| C/C(=N\Nc1nc(-c2ccc(F)cc2)cs1)c1ccc(Cl)c(Cl)c1 | 16.2 | 16.2 | 28.2 | > 100 | – |
| Cc1ccccc1SC/C=N/NC(N)=S | 4.9 | 4.9 | > 50.1 | > 100 | – |
| NC(=S)N/N=C/CSc1ccc(Br)cc1 | 1.62 | 1.62 | 28.8 | 53.7 | – |
| COc1ccc(-c2csc(N/N=C(\C)c3ccccn3)n2)cc1 | 2.24 | 2.24 | 3.47 | > 100 | – |
| Cc1cccc(SC/C=N/NC(N)=S)c1 | 3.24 | 3.24 | > 50.1 | > 100 | – |
| C/C(=N\N=C1\SC(C)C(=O)N1c1ccccc1)c1ccc(Cl)c(Cl)c1 (configuration not stated) | > 50.1 | – | > 50.1 | > 100 | – |
| NC(=S)N/N=C/CSc1ccc(Cl)cc1 | 2.09 | 2.09 | 39.8 | 75.9 | – |
| NC(=S)N/N=C/CSc1ccccc1Cl | 3.09 | 3.09 | > 50.1 | > 100 | – |
| C/C(=N\Nc1nc(-c2ccc(C)cc2)cs1)c1ccccn1 | 1.7 | 1.7 | 4.47 | > 100 | – |
| C(=N\Nc1nc(-c2ccccc2)cs1)/c1ccccn1 | 2.19 | 2.19 | 17 | > 100 | – |
| Clc1ccc(-c2csc(N/N=C/c3ccccn3)n2)c(Cl)c1 | 1.05 | 1.05 | 14.5 | > 100 | – |
| C/C(=N\Nc1nc(-c2ccc(Br)cc2)cs1)c1ccccn1 | 1 | 1 | 3.98 | 85.1 | – |
| CC/C(=N\Nc1nc(-c2ccc(OC)cc2)cs1)c1cccc(Br)c1 | 30.2 | 30.2 | > 50.1 | > 100 | – |
| C/C(=N\N=C(\N)S)c1ccc(Cl)c(Cl)c1 | 0.63 | – | 17.8 | 43.6 | – |
| NC(=S)N/N=C/CSc1cccc(Cl)c1 | 1.78 | 1.78 | > 50.1 | > 100 | 28.1 |
| C/C(=N\Nc1nc(-c2ccccc2)cs1)c1ccccn1 | 1.12 | 1.12 | 3.89 | 91.2 | – |
| Brc1ccc(-c2csc(N/N=C/c3ccccn3)n2)cc1 | 2.24 | 2.24 | 14.1 | > 100 | – |
| COc1ccc(-c2csc(N/N=C(\C)c3ccc(Cl)c(Cl)c3)n2)cc1 | 17 | 17 | > 50.1 | > 100 | – |
| O=[N+]([O-])c1cccc(-c2csc(N/N=C/c3ccccn3)n2)c1 | 1.62 | 1.62 | 38 | > 100 | 23.5 |
| C/C(=N\Nc1nc(-c2cccc3ccccc23)cs1)c1ccccn1 | 0.93 | 0.933 | 4.47 | > 100 | – |
| C/C(=N\Nc1nc(-c2ccc(Cl)cc2Cl)cs1)c1ccccn1 | 1.55 | 1.55 | 2 | > 100 | – |
| C/C(=N\Nc1nc(-c2ccc(Br)cc2)c(C)s1)c1ccccn1 | 1.35 | 1.35 | 2 | > 100 | – |

| Compound | IC50 (Trypanosoma cruzi; read-out: IC50) [µM] | IC50 (Trypanosoma cruzi; read-out: pIC50 (converted)) [µM] | CC50 at 96 h [1] [µM] | CC50 (HepG2) [µM] | selectivity ratio [2] |
| --- | --- | --- | --- | --- | --- |
| CC/C(=N\Nc1nc(-c2ccc(C)cc2)cs1)c1cccc(Br)c1 | 26.3 | 26.3 | > 50.1 | > 100 | – |
| CC/C(=N\Nc1nc(-c2cccc([N+](=O)[O-])c2)cs1)c1cccc(Br)c1 | 22.9 | 22.9 | 38 | > 100 | – |
| O=[N+]([O-])c1ccc(-c2csc(N/N=C/c3ccccn3)n2)cc1 | 11 | – | > 50.1 | > 100 | – |
| C/C(=N\Nc1nc(-c2ccc([N+](=O)[O-])cc2)cs1)c1ccccn1 | 1.26 | 1.26 | 20.9 | > 100 | – |
| COc1ccc(SC/C=N/NC(N)=S)cc1 | 17.4 | 17.4 | 0.52 | > 100 | – |
| CC/C(=N\Nc1nc(-c2ccc(Br)cc2)c(C)s1)c1cccc(Br)c1 | 24.6 | 24.5 | 33.1 | > 100 | – |
| C/C(=N\Nc1nc(-c2ccc(Cl)cc2)cs1)c1ccccn1 | 1.05 | 1.05 | 5.25 | > 100 | – |
| NC(=S)N/N=C/CSc1ccccc1 | 9.33 | 9.33 | 3.55 | > 100 | – |
| Cc1ccc(-c2csc(N/N=C/c3ccccn3)n2)cc1 | 2.63 | 2.63 | 43.6 | > 100 | – |
| COc1ccc(-c2csc(N/N=C/c3ccccn3)n2)cc1 | 2.69 | 2.69 | 11.5 | > 100 | – |
| C/C(=N\N=C1\SC(C(C)C)C(=O)N1c1ccccc1)c1ccc(Cl)c(Cl)c1 (configuration not stated) | > 50.1 | – | > 50.1 | > 100 | – |
| NC(=S)N/N=C/CSc1ccc(F)cc1 | 5.89 | 5.89 | > 50.1 | > 100 | – |
| CCC1S/C(=N/N=C(\C)c2ccc(Cl)c(Cl)c2)N(c2ccccc2)C1=O (configuration not stated) | > 50.1 | – | > 50.1 | > 100 | – |
| Fc1ccc(-c2csc(N/N=C/c3ccccn3)n2)cc1 | 2.29 | 2.29 | > 50.1 | 18.2 | – |
| CC/C(=N\Nc1nc(-c2ccccc2)cs1)c1cccc(Br)c1 | 18.2 | 18.2 | 26.3 | > 100 | – |
| NC(=S)N/N=C/CSc1cc(Cl)ccc1Cl | 2.57 | 2.57 | > 50.1 | > 100 | – |
| C/C(=N\Nc1nc(C)cs1)c1ccc(Cl)c(Cl)c1 | 8.32 | 8.32 | 38.9 | > 100 | – |
| Cc1sc(N/N=C/c2ccccn2)nc1-c1ccc(Br)cc1 | 1.38 | 1.38 | 18.6 | > 100 | – |
| Cc1ccc(C)c(SC/C=N/NC(N)=S)c1 | 3.24 | 3.24 | 20.9 | > 100 | – |
| CNC(=S)N/N=C(\C)c1ccc(Cl)c(Cl)c1 | 17 | – | > 50.1 | > 100 | – |
| C/C(=N\Nc1nc(-c2cccc([N+](=O)[O-])c2)cs1)c1ccccn1 | 0.89 | 0.891 | 3.63 | > 100 | – |
| Cc1ccc(SC/C=N/NC(N)=S)cc1 | 6.46 | 6.46 | > 50.1 | > 100 | – |
| C/C(=N\Nc1nc(-c2ccc(Cl)c(Cl)c2)cs1)c1ccccn1 | 1.26 | 1.26 | 2.34 | > 100 | – |
| C(=N\Nc1nc(-c2cccc3ccccc23)cs1)/c1ccccn1 | 3.39 | 3.39 | 7.24 | > 100 | – |
| Clc1ccc(-c2csc(N/N=C/c3ccccn3)n2)cc1Cl | 0.79 | 0.794 | 10.7 | > 100 | – |

Source: ChEMBL document CHEMBL3785037, “Compound profiling and 3D-QSAR studies of hydrazone derivatives with activity against intracellular Trypanosoma cruzi” (Bioorg Med Chem, 2016)
